# Data: paper PMC3352694 (International Journal of Nanomedicine, 2012)
# Assays:
# [1] = system: Caco-2 cell monolayers; experiment: Uptake of Lac-NCTD and its nanoparticles into Caco-2 cell monolayers; assay type: in vitro ADME, human
# In short: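 Monolayers grown 15 days from 1 × 10⁵ cells/cm² in plates, washed, preincubated 15 min at 37°C in HBSS pH 7.4, then exposed to drug or nanoparticle solution. After uptake (15 min, chosen within the linear range), cells were washed thrice with cold HBSS, scraped, homogenized and ultracentrifuged. Supernatant was assayed by reversed-phase HPLC, normalized to Bradford protein and given as mg/g protein, three determinations.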
# [2] = system: Caco-2 cell monolayers; experiment: Bidirectional transepithelial transport across Caco-2 cell monolayers; assay type: in vitro ADME, human
# In short: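 Caco-2 cells (passage 30–50) seeded at 1 × 10⁵ cells/cm² on 1.1 cm² polycarbonate inserts (1 μm pores), used day 21 when TEER reached 700 Ω·cm² and phenol red permeability <0.5%/h. HBSS pH 7.4 preincubation 15 min, 37°C; drug or nanoparticles dosed apically or basolaterally; receiver sampled at 5–60 min with replacement; reversed-phase HPLC. Papp = dQ/dt/(A·C0); PDR from BL→AP and AP→BL; n = 3.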
# [3] = cited from earlier work
substance,measurement,setting,value
Lactosyl-norcantharidin [Lac-NCTD],Effect of concentration on uptake,[1]; 100 μg/mL to 400 μg/mL,Concentration dependence or saturation was observed
same,Uptake amount,"[1]; 250 μg/mL, 4°C",1.35 ± 0.13 mg/g protein
same,Time course of uptake,"[1]; 250 μg/mL, 37°C","linear in relation to time, from 0 minutes to 30 minutes"
same,Uptake amount,"[1]; 250 μg/mL, pH 6.0",0.82 ± 0.23 mg/g protein
same,Effect of P-gp inhibitor CyA on uptake,[1]; CyA 20 μmol/L,facilitate the uptake procedure
same,Effect of MRP2 inhibitor MK-571 on uptake,[1]; MK-571 50 μmol/L,facilitate the uptake procedure
same,Change of Papp apical to basolateral with CyA,"[2]; 250 μg/mL, CyA 20 μmol/L",increased
same,Change of Papp basolateral to apical with CyA,"[2]; 250 μg/mL, CyA 20 μmol/L",decreased
same,Change of Papp apical to basolateral with MK-571,"[2]; 250 μg/mL, MK-571 50 μmol/L",significantly increased
same,Change of Papp basolateral to apical with MK-571,"[2]; 250 μg/mL, MK-571 50 μmol/L",lightly decreased
same,Change of Papp with bypass transport enhancer SDCh,"[2]; 250 μg/mL, SDCh 100 mmol/L, versus control",significantly increased
same,Change of Papp with endocytosis inhibitor oxophenylarsine,"[2]; 250 μg/mL, oxophenylarsine 25 mmol/L, versus control",no statistical difference
same,Increase of Papp apical to basolateral with CyA,[2]; CyA 20 μmol/L added to the apical side,1.41 times
same,Increase of Papp apical to basolateral with MK-571,[2]; MK-571 50 μmol/L added to the apical side,2.29 times
same,Therapy efficiency compared with NCTD,[3],significantly higher therapy efficiency
same,Toxicity compared with NCTD,[3],lower toxicity
